ChEMBL document CHEMBL1145012, “New benzo[h][1,6]naphthyridine and azepino[3,2-c]quinoline derivatives as selective antagonists of 5-HT4 receptors: binding profile and pharmacological characterization” (J Med Chem, 2003)

Experiments:
[1] = target: 5-hydroxytryptamine receptor 4 (Cavia porcellus, UniProt O70528); experiment: Ability to displace [3H]GR-113808 from 5-hydroxytryptamine 4 receptor
How it was run: (§1)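 Guinea pig striatal membranes (males, 220–224 g) in 50 mM HEPES pH 7.4, incubated in duplicate at 37 °C for 30 min with 0.6 nM [3H]GR 113808. Filtration on polyethylenimine-soaked GF/B filters. Nonspecific binding with 10 μM 5-HT. Screened as percent inhibition at 10⁻⁶ and 10⁻⁸ M; Ki derived for compounds giving over 40% inhibition at 10⁻⁸ M.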

[2] = target: 5-hydroxytryptamine receptor 4 (Cavia porcellus) (UniProt O70528); experiment: Ability to displace [3H]GR-113808 from 5-hydroxytryptamine 4 receptor at concentration of 10e-6 M in guinea pig; how it was run: as §1
[3] = target: 5-hydroxytryptamine receptor 4 (Cavia porcellus) (UniProt O70528); experiment: Ability to displace [3H]GR-113808 from 5-hydroxytryptamine 4 receptor at concentration of 10e-8 M in guinea pig; how it was run: as §1
Mus musculus [4] = experiment: Antinociceptive activity in the mouse writhing test after intraperitoneal dose of 0.01 mg/kg; assay type: functional
How it was run: (§2)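 Male OF1 mice (20–24 g), groups of eight. Compounds in saline given ip (10 mL/kg) 15 min before ip 0.6% aqueous acetic acid (10 mL/kg). Stretches per animal counted over 10 min, starting 10 min after acid. Stretch defined as back arching, pelvic rotation and hind limb extension. Data are mean ± SEM; ANOVA then Fisher PLSD.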

Mus musculus [5] = experiment: Antinociceptive activity in the mouse writhing test before administration of the compound; assay type: functional; how it was run: as §2
Mus musculus [6] = experiment: Antinociceptive activity in the mouse writhing test after intraperitoneal dose of 0.1 mg/kg; assay type: functional; how it was run: as §2
Mus musculus [7] = experiment: Antinociceptive activity in the mouse writhing test after intraperitoneal dose of 1 mg/kg; assay type: functional; how it was run: as §2
[8] = target: Sodium-dependent serotonin transporter (Homo sapiens) (UniProt P31645); experiment: Ability to recapture 5-HT by displace [3H]paroxetine at serotonin transporter at concentration of 10e-7 M
[9] = target: Sodium-dependent dopamine transporter (Rattus norvegicus) (UniProt P23977); experiment: Ability to recapture DA by displace [3H]GBR-12935 from dopamine transporter at concentration of 10e-5 M
[10] = Lethal dose of the compound; assay type: ADME
How it was run: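 Male OF1 mice (20–24 g), in groups of four, received graded ip doses (12.5, 25, 50 mg/kg) in saline (10 mL/kg).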

Mus musculus [11] = experiment: Compound was tested at subtoxic doses of 12.5-25-50 mg/kg in mice; Symptoms are Hypoactivity,relaxation,Passivity.; assay type: ADME, organism-based; conditions: in vivo
[12] = target: 5-hydroxytryptamine receptor 7 (Homo sapiens) (UniProt P34969); experiment: Ability to displace [125I]LSD […] from 5-hydroxytryptamine 7 receptor at concentration of 10e-6 M
[13] = target: 5-hydroxytryptamine receptor 2A (Homo sapiens, UniProt P28223); experiment: Ability to displace [3H]-ketanserin from 5-hydroxytryptamine 2A receptor
[14] = target: Histamine H1 receptor (Homo sapiens) (UniProt P35367); experiment: Ability to displace [3H]mepyramine from histamine H1 receptor at concentration of 10e-7 M
Mus musculus [15] = experiment: Antinociceptive activity in the mouse writhing test after intraperitoneal dose of 1 mg/kg; p<0.01; assay type: functional; how it was run: as §2
[16] = target: 5-hydroxytryptamine receptor 2C (Homo sapiens, UniProt P28335); experiment: Ability to displace [3H]mesulergine from 5-hydroxytryptamine 2C receptor
Mus musculus [17] = experiment: Antinociceptive activity in the mouse writhing test after intraperitoneal dose of 0.1 mg/kg; p<0.05.; assay type: functional; how it was run: as §2
Vasopressin V1b receptor = Vasopressin V1b receptor (Rattus norvegicus, UniProt P48974); experiment: Ability to displace [3H]AVP from vasopressin V1 receptor
[18] = target: 5-hydroxytryptamine receptor 1A (Mus musculus, UniProt Q64264); experiment: Ability to displace [3H]8-OH-DPAT from 5-hydroxytryptamine 1A receptor
[19] = target: 5-hydroxytryptamine receptor 2B (Homo sapiens, UniProt P41595); experiment: Ability to displace [3H]5-HT from 5-hydroxytryptamine 2B receptor
D(2) dopamine receptor = D(2) dopamine receptor (Homo sapiens, UniProt P14416); experiment: Ability to displace [3H]YM-0915 from Dopamine receptor D2
[20] = Ability to recaprure NAD using [3H]-nisoxatine at concentration of 10e-7 M
[21] = target: Sodium-dependent dopamine transporter (Rattus norvegicus) (UniProt P23977); experiment: Ability to recapture DA by displace [3H]GBR-12935 from dopamine transporter at concentration of 10e-7 M
[22] = target: 5-hydroxytryptamine receptor 7 (Homo sapiens) (UniProt P34969); experiment: Ability to displace [125I]LSD […] from 5-hydroxytryptamine 7 receptor at concentration of 10e-8 M
[23] = target: Histamine H2 receptor (Rattus norvegicus) (UniProt P25102); experiment: Ability to displace [3H]tiotidine from histamine-H2 receptor at concentration of 10e-7 M
[24] = target: Beta-2 adrenergic receptor (Homo sapiens) (UniProt P07550); experiment: Ability to displace [3H]-CGP-12,177 from adrenergic Beta-2 adrenergic receptor at concentration of 10e-5 M
[25] = target: 5-hydroxytryptamine receptor 6 (Homo sapiens) (UniProt P50406); experiment: Ability to displace [125I]LSD […] from 5-hydroxytryptamine 6 receptor at concentration of 10e-6 M
Mus musculus [26] = experiment: Compound was tested at toxic doses of 12.5-25-50 mg/kg in mice; Convulsions.; assay type: ADME, organism-based; conditions: in vivo
[27] = target: 5-hydroxytryptamine receptor 4 (Mus musculus, UniProt P97288); experiment: Ability to displace [3H]GR-113808 from mouse 5-hydroxytryptamine 4 receptor in COS7 cells; assay type: cell-based, COS-7
[28] = target: 5-hydroxytryptamine receptor 6 (Homo sapiens) (UniProt P50406); experiment: Ability to displace [125I]LSD […] from 5-hydroxytryptamine 6 receptor at concentration of 10e-8 M
D(1A) dopamine receptor = D(1A) dopamine receptor (Mus musculus, UniProt Q61616); experiment: Ability to displace [3H]SCH-23390 from Dopamine receptor D1
[29] = target: Sodium-dependent serotonin transporter (Homo sapiens) (UniProt P31645); experiment: Ability to recapture 5-HT by displacing [3H]paroxetine at serotonin transporter at concentration of 10e-5 M
[30] = target: Beta-1 adrenergic receptor (Homo sapiens) (UniProt P08588); experiment: Ability to displace [3H]CGP-12177 from Beta-1 adrenergic receptor at concentration of 10e-5 M
Vasopressin V2 receptor = Vasopressin V2 receptor (Sus scrofa, UniProt P32307); experiment: Ability to displace [3H]AVP from Vasopressin V2 receptor
[31] = target: Histamine H1 receptor (Homo sapiens) (UniProt P35367); experiment: Ability to displace [3H]-mepyramine from histamine H1 receptor at concentration of 10e-5 M
[32] = target: Beta-2 adrenergic receptor (Homo sapiens) (UniProt P07550); experiment: Ability to displace [3H]CGP-12177 from Beta-2 adrenergic receptor at concentration of 10e-7 M
[33] = target: Histamine H2 receptor (Rattus norvegicus) (UniProt P25102); experiment: Ability to displace [3H]tiotidine from histamine-H2 receptor at concentration of 10e-5 M
[34] = Ability to recaprure NAD using [3H]nisoxetine at concentration of 10e-5 M
[35] = target: Beta-1 adrenergic receptor (Homo sapiens) (UniProt P08588); experiment: Ability to displace [3H]CGP-12177 from Beta-1 adrenergic receptor at concentration of 10e-7 M
Mus musculus [36] = experiment: Antinociceptive activity in the mouse writhing test after intraperitoneal dose of 5 mg/kg; assay type: functional; how it was run: as §2
Mus musculus [37] = experiment: Antinociceptive activity in the mouse writhing test after intraperitoneal dose of 30 mg/kg; assay type: functional; how it was run: as §2
Mus musculus [38] = experiment: Compound was tested at subtoxic dose of 25 mg/kg in mice; Symptoms are hyperactivity, irritability, stereotypy.; assay type: ADME, organism-based; design: dose 25 mg/kg; conditions: in vivo

Sequence of 5-hydroxytryptamine receptor 4 (Cavia porcellus) (O70528 whole entry): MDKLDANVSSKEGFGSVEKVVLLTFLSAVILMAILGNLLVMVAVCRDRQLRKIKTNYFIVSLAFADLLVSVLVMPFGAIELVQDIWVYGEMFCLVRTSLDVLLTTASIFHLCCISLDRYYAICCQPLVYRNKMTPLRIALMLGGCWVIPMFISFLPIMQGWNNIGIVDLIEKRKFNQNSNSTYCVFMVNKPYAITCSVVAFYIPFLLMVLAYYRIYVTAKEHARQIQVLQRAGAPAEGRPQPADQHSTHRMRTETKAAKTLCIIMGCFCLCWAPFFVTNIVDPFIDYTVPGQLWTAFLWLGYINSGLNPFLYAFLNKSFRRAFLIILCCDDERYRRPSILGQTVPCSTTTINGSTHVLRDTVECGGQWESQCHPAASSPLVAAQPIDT
Sequence of 5-hydroxytryptamine receptor 4 (Cavia porcellus, UniProt O70528) (O70528 whole entry): as above
Sequence of Histamine H1 receptor (Homo sapiens) (P35367 whole entry): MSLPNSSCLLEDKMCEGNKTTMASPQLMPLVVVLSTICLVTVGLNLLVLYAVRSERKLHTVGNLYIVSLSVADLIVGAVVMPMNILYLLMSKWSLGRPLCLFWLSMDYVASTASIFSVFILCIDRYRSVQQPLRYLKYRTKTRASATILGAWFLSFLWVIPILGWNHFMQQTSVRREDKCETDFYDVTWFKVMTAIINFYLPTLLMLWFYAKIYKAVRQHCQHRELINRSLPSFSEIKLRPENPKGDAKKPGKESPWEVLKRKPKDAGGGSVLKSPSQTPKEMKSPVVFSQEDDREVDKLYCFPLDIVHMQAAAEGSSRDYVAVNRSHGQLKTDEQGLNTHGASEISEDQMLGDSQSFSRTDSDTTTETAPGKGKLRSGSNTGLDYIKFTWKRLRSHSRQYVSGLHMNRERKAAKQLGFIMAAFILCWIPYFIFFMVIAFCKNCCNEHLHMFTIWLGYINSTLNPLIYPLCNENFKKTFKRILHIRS
Sequence of Beta-1 adrenergic receptor (Homo sapiens) (P08588 whole entry, looked up): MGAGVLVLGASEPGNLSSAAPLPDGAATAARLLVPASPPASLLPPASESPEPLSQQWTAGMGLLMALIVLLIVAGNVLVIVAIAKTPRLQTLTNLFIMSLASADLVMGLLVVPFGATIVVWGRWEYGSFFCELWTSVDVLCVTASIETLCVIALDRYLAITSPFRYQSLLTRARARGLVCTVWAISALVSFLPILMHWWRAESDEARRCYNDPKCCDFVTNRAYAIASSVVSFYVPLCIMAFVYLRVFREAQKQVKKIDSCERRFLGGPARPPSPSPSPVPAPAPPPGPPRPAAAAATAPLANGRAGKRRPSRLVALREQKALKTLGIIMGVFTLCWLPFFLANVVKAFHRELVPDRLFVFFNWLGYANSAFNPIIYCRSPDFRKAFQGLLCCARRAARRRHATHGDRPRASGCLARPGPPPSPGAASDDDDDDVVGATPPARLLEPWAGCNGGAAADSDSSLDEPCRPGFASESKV
Sequence of Sodium-dependent dopamine transporter (Rattus norvegicus) (P23977 whole entry): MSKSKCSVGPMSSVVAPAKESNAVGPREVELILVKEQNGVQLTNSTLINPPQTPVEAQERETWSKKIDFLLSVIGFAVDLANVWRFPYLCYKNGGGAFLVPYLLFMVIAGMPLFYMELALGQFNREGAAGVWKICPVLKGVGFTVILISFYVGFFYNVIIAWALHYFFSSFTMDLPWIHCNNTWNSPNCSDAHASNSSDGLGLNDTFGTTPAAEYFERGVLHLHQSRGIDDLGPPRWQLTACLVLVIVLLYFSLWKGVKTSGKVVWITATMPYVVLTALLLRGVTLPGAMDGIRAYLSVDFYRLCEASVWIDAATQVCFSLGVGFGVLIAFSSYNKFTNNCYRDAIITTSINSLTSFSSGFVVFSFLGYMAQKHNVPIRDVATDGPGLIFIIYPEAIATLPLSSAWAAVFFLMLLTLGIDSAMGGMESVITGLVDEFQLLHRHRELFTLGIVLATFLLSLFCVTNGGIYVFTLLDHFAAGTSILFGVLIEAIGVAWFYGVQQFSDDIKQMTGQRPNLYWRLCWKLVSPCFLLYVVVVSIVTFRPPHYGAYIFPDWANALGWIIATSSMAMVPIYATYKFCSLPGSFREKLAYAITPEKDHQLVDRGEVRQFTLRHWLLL
Sequence of 5-hydroxytryptamine receptor 7 (Homo sapiens) (P34969 whole entry): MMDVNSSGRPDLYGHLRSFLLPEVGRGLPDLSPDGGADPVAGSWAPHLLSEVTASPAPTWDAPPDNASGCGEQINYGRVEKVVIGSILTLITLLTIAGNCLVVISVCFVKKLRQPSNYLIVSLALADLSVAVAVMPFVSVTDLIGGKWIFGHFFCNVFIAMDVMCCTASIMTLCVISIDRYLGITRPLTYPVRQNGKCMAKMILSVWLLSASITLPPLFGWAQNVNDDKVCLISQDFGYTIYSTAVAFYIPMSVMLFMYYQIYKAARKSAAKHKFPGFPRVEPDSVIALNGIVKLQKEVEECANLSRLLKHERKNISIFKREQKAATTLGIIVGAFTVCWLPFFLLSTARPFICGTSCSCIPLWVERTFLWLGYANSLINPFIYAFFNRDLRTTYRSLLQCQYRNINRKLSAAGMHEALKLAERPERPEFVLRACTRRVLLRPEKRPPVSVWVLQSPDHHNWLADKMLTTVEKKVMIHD
Sequence of 5-hydroxytryptamine receptor 6 (Homo sapiens) (P50406 whole entry): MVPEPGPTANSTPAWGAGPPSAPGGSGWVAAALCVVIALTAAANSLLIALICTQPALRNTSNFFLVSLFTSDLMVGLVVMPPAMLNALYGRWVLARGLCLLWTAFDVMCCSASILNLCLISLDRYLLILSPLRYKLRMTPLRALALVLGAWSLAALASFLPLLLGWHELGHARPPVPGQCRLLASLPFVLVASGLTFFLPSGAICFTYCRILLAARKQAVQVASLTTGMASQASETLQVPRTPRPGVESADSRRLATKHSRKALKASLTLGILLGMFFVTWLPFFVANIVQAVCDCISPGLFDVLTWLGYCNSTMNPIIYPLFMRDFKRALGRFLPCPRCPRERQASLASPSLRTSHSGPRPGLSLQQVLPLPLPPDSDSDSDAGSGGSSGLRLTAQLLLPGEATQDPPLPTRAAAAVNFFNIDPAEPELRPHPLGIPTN
Sequence of Histamine H2 receptor (Rattus norvegicus) (P25102 whole entry): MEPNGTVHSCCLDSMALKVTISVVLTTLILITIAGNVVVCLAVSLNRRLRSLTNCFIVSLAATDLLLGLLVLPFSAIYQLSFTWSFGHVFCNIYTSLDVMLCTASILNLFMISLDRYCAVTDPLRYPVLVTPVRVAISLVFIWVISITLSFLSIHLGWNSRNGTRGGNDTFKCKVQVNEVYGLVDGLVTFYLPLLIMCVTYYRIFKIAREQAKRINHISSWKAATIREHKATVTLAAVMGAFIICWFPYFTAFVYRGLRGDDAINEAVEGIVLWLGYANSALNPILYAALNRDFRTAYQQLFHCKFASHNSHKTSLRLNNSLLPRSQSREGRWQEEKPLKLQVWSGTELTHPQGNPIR
Sequence of Sodium-dependent serotonin transporter (Homo sapiens) (P31645 whole entry, looked up): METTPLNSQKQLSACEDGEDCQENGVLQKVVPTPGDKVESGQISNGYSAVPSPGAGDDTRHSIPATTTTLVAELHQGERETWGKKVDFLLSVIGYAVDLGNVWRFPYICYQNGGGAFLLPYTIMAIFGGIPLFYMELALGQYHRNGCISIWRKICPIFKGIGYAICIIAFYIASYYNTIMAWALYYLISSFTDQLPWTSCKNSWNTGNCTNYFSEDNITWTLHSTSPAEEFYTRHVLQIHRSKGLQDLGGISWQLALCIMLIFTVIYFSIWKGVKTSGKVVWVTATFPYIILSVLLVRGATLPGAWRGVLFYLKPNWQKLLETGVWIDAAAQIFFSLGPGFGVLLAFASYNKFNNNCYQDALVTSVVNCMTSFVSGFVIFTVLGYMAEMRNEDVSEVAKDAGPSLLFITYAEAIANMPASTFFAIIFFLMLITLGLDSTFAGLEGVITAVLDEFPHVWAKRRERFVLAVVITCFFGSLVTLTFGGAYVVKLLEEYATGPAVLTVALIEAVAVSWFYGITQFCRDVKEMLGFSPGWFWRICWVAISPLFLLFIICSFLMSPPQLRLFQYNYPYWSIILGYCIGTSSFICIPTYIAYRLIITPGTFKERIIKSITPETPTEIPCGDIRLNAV
Sequence of Beta-2 adrenergic receptor (Homo sapiens) (P07550 whole entry, looked up): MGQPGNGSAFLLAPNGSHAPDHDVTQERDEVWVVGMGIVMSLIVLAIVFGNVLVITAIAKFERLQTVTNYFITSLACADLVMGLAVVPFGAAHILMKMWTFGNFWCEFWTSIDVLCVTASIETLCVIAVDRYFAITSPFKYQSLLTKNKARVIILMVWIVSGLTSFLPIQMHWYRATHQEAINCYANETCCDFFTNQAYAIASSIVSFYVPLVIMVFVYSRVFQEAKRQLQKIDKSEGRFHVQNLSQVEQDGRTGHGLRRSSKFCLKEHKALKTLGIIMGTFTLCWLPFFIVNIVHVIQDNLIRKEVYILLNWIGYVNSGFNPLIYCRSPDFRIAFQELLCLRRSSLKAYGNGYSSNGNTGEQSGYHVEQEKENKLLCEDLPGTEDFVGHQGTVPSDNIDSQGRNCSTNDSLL
Sequence of 5-hydroxytryptamine receptor 1A (Q64264 whole entry): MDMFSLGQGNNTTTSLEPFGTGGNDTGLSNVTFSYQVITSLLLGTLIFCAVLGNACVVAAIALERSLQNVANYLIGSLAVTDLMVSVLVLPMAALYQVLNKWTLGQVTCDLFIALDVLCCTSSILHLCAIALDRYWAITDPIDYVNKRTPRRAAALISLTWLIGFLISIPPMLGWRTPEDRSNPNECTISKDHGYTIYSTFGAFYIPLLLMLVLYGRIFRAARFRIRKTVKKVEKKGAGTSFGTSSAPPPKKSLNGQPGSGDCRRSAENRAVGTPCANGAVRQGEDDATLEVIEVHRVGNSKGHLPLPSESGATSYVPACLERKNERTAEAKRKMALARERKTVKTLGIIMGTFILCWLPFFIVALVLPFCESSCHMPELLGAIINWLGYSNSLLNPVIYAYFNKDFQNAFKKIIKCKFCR

CCCCCN1CCC(COc2nc3ccccc3c3c2CCCN3)CC1
Ki [1]: 12.5 nM | inhibition [2]: 100% | inhibition [3]: 51%

CCN1CCC(COc2nc3ccccc3c3c2CCCCN3)CC1
Ki [1]: 10.7 nM | inhibition [2]: 100% | inhibition [3]: 51%

COc1[nH]c2ccc(F)cc2c1C(=O)OCC1CCN(CCNS(C)(=O)=O)CC1
Stretches (Mus musculus [4]): 16.5 | Stretches (Mus musculus [5]): 20 | Stretches (Mus musculus [6]): 11.5 | Stretches (Mus musculus [7]): 11.2

C#CCN1CCC(COc2nc3ccccc3c3c2CCCN3)CC1
inhibition [2]: 100% | inhibition [3]: 15%

CCN1CCC(COc2nc3ccccc3c3c2CCCN3)CC1
Ki [1]: 13.1 nM | inhibition [2]: 100% | inhibition [3]: 55%

CN1CCC(COc2nc3ccccc3c3c2CCCN3)CC1
Ki [1]: 79.7 nM | inhibition [2]: 100% | inhibition [3]: 52%

Cn1cc(C(=O)OCC2CCN(CCNS(C)(=O)=O)CC2)c2ccccc21
Stretches (Mus musculus [4]): 18.2 | Stretches (Mus musculus [5]): 21.8 | Stretches (Mus musculus [6]): 12.8 | Stretches (Mus musculus [7]): 12.3

CCCCCN1CCC(COc2nc3ccccc3c3c2CCCCN3)CC1
inhibition [2]: 100% | inhibition [3]: 0%

C=CCN1CCC(COc2nc3ccccc3c3c2CCCN3)CC1
inhibition [2]: 100% | inhibition [3]: 31%

CCCN1CCC(COc2nc3ccc(Cl)cc3c3c2CCCN3)CC1
inhibition [2]: 100% | inhibition [3]: 0%

CCCCN1CCC(COc2nc3ccccc3c3c2CCCN3)CC1
Ki [1]: 10 nM | inhibition [2]: 100% | inhibition [3]: 77%

CCCN1CCC(COc2nc3ccccc3c3c2CCCN3)CC1
Stretches (Mus musculus [4]): 19 | inhibition [8]: 0% | Stretches (Mus musculus [5]): 24.6 | Ki [1]: 2.89 nM | inhibition [9]: 61% | LD50 [10]: 37.5 mg/kg | Symptoms (Mus musculus [11]): Active | inhibition [12]: 36% | IC50 [13]: 5 µM | inhibition [14]: 0% | Stretches (Mus musculus [15]): 12.5 | IC50 [16]: 3.4 µM | Stretches (Mus musculus [17]): 13.8 | IC50 (Vasopressin V1b receptor): 3.2 µM | IC50 [18]: 9.1 µM | IC50 [19]: 200 nM | IC50 (D(2) dopamine receptor): 3.4 µM | inhibition [20]: 17% | inhibition [2]: 100% | inhibition [3]: 70% | inhibition [21]: 13% | inhibition [22]: 20% | inhibition [23]: 0% | inhibition [24]: 70% | inhibition [25]: 12% | Symptoms (Mus musculus [26]): Active | IC50 [27]: 0.56 nM | inhibition [28]: 0% | IC50 (D(1A) dopamine receptor): > 100 µM | inhibition [29]: 79% | inhibition [30]: 39% | IC50 (Vasopressin V2 receptor): 11 µM | inhibition [31]: 91% | inhibition [32]: 0% | inhibition [33]: 75% | inhibition [34]: 23% | inhibition [35]: 0%

CCCN1CCC(COc2nc3ccc(Cl)cc3c3c2CCCCN3)CC1
inhibition [2]: 91% | inhibition [3]: 5%

CN1C(C(=O)Nc2ccccn2)=C(O)c2ccccc2S1(=O)=O [PIROXICAM]
Stretches (Mus musculus [5]): 24.6 | Stretches (Mus musculus [36]): 2.4

CC(=O)Oc1ccccc1C(=O)O [ASPIRIN]
Stretches (Mus musculus [5]): 25.8 | Stretches (Mus musculus [37]): 8.7

CCCN1CCC(COc2nc3ccccc3c3c2CCCCN3)CC1
Ki [1]: 12.7 nM | inhibition [2]: 100% | inhibition [3]: 55%

c1ccc2c3c(c(OCC4CCNCC4)nc2c1)CCCN3
inhibition [2]: 96% | inhibition [3]: 24%

CCCN1CCC(COc2nc3cc(Cl)ccc3c3c2CCCCN3)CC1
inhibition [2]: 98% | inhibition [3]: 0%

CCCCN1CCC(COc2nc3ccc(Cl)cc3c3c2CCCCN3)CC1
inhibition [2]: 92% | inhibition [3]: 0%

COC(=O)C(c1ccccc1)C1CCCCN1 (centres undefined) [METHYLPHENIDATE]
Symptoms (Mus musculus [38]): Hyperactivity, irritability, stereotypy

CCCCN1CCC(COc2nc3ccc(Cl)cc3c3c2CCCN3)CC1
inhibition [2]: 100% | inhibition [3]: 2%

CCCCN1CCC(COc2nc3ccccc3c3c2CCCCN3)CC1
Ki [1]: 16.3 nM | inhibition [2]: 100% | inhibition [3]: 44%
